Assay results: PubChem BioAssay
Results filed as inconclusive are left out.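 The calls were made as follows, unless noted: active = cell viability at or below a set limit in both duplicate runs, the limit being the all-compound median minus 4 SD (cut at about 23% in these data, passing the limit was not always enough); inconclusive = no clear call, values can overlap the other calls; inactive = the rest.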

What was measured:
[1] = S. cerevisiae growth inhibition in permissive medium (OD615), pilot counter-assay for S. cerevisiae lifespan shortening project, permissive growth control (AID 705;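 active = growth inhibition above 25% in both replicates, a cutoff set 3 SD above the mean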); conditions: OD615, 24 h, at 10 µM, stronger effect = higher value
In short: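 System: Engineered DeaD yeast | Buffer or medium: SC raffinose/galactose permissive medium | Doses: 10 µM single dose, 0.25% DMSO | Times: 24 h exposure, 30 °C | Measured by: OD615 turbidity read | Read-out: Yeast growth inhibition indicated by reduced 24 h OD615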

[2] = S. cerevisiae growth inhibition in restrictive medium, OD615, pilot screen, restrictive growth control, yeast lifespan reduction project (AID 706;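 active = growth inhibition above a set limit, 3 SD over mean compound inhibition, in both replicates, cut at about 43% in these data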;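 also: modified DeaD lifespan yeast strain shifted to restrictive glucose medium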); conditions: OD615, 48 h, at 10 µM, stronger effect = higher value
In short: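 Assay system: engineered S. cerevisiae DeaD strain; Buffer or medium: CSMM-D glucose medium; Dosing: 10 µM compound, 0.25% DMSO; Times: cell pre-growth 4 h, compound exposure 48 h, 30 °C; Detection: absorbance (optical density) measured at 615 nm.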

[3] = doxorubicin toxicity protection in MRP-1 cells – H69AR cells, CellTiter-Glo, duplicate, MRP-1 activator project, pilot screen (AID 807;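 active = viability increase at or above a cutoff of the median across tested compounds plus 3 SD, cut at about 8.5% in these data, passing the limit was not always enough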;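 also: compound pretreatment 18-22 h then 72 h combined with doxorubicin; 0% = doxorubicin alone and 100% = vehicle without doxorubicin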); conditions: H69AR viability with doxorubicin, CellTiter-Glo luminescence; at 10 µM; stronger effect = higher value
[4] = viability of HCT116 without oncogenic beta-catenin – human colon tumor cells, pilot screen (AID 823); conditions: HCT116 beta-catenin knockout viability, CellTiter-Glo, 60 h; at 10 µM; stronger effect = lower value;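 also: 0% = wells killed by 20 µM Hyamine and 100% = untreated DMSO cell wells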
[5] = viability of PTEN-null HCT116 cells – cell-based, HCT116 clonal line, CellTiter-Glo, pilot screen (AID 824;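 active = viability at or below 27.92% in each of two runs, the all-compound median minus 4 SD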;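 also: 0% = 20 µM Hyamine control and 100% = vehicle cell control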); conditions: HCT116 PTEN-deleted viability, 60 h, at 10 µM, stronger effect = lower value
[6] = RAM pathway blockade in budding yeast – dse1pr::URA3 reporter, 5-FOA selection, pilot screen (AID 869;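 active = inhibition over a set limit, the all-compound mean plus 3 SD, in both replicate runs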;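 also: 0% = DMSO wells with no growth and 100% = 10 µM 1-NA-PP1 with full growth; RAM network block rescues cells from 5-FOA so hits raise OD615 growth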); conditions: S. cerevisiae dse1pr::URA3 5-FOA growth, OD615, 2 d; at 10 µM; stronger effect = higher value; strain carries analog-sensitive mutant Cbk1 kinase
[7] = RAM signaling pathway blockade in yeast – S. cerevisiae, Pdr1DBD-CYC8 efflux-inhibited sensitized strain, primary screen (AID 1298;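 active = RAM network inhibition above 8.4% in each of two replicates, 3 SD over the compound average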;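 also: 0% = DMSO untreated cells without growth and 100% = 10 µM 1-NA-PP1 full growth; higher means more yeast growth rescued from 5-FOA killing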); conditions: S. cerevisiae cbk1-as DSE1-URA3 strain, 5-FOA growth OD615, 2 d; at 50 µM; stronger effect = higher value

O=C(NCCCNC(=O)c1cccs1)c1cccs1
inactive: growth inhibition [1] 3.77% | growth inhibition [2] -0.395% | viability increase [3] 0% | viability [4] 96.6% | viability [5] 108% | inhibition [6] 1.09% | RAM network inhibition [7] 5.26%

O=C(Cn1cnc2c(nnn2-c2ccccc2)c1=O)N1CCOCC1
inactive: growth inhibition [1] -5.42% | growth inhibition [2] -7.92% | viability increase [3] 0.78% | viability [4] 104% | viability [5] 104% | inhibition [6] -0.26% | RAM network inhibition [7] 0.26%

COc1cc(OC)cc(OCC(O)Cn2cnc3cc(C)c(C)cc32)c1 (configuration not stated)
inactive: growth inhibition [1] -4.53% | growth inhibition [2] -8.79% | viability increase [3] -5.24% | viability [4] 80.2% | viability [5] 80.3% | inhibition [6] 1.33% | RAM network inhibition [7] -0.82%

CCC(C)NC(=O)c1ccccc1NC(=O)CN1C(=O)c2ccccc2S1(=O)=O (configuration not stated)
inactive: growth inhibition [1] -17.3% | growth inhibition [2] -18.6% | viability increase [3] 0.23% | viability [4] 105% | viability [5] 95.2% | inhibition [6] 1.33% | RAM network inhibition [7] 5.02%

CCOC(=O)c1c(C)n(C)c2ccc(OCC(O)CN3CCC(C)CC3)cc12 (configuration not stated)
inactive: growth inhibition [1] -1.52% | growth inhibition [2] 4.4% | viability increase [3] -5.47% | viability [4] 70.2% | viability [5] 75.8% | inhibition [6] 0.415% | RAM network inhibition [7] -0.57%

CN(C)CCCN1C(=O)c2oc3ccc(F)cc3c(=O)c2C1c1cccnc1 (configuration not stated)
inactive: growth inhibition [1] 4.42% | growth inhibition [2] 7.96% | viability increase [3] -1.1% | viability [4] 107% | viability [5] 98.7% | inhibition [6] 2.9% | RAM network inhibition [7] 2.14%

O=C(CCS(=O)(=O)c1cccc2nonc12)NC1CCCCCC1
inactive: growth inhibition [1] -7.86% | growth inhibition [2] -9.46% | viability increase [3] -4.43% | viability [4] 86.7% | viability [5] 84.5% | inhibition [6] 0.855% | RAM network inhibition [7] 0.93%

COc1ccc(-c2nc(CS(=O)CC(=O)NC3CCCc4ccccc43)c(C)o2)cc1OC (configuration not stated)
inactive: growth inhibition [1] -8.29% | growth inhibition [2] 3.54% | viability increase [3] -2.94% | viability [4] 84.5% | viability [5] 90.9% | inhibition [6] 1.64% | RAM network inhibition [7] 8.66%

COc1ccccc1NC(=O)c1ccc(S(=O)(=O)N(C)C)cc1
inactive: growth inhibition [1] 0.34% | growth inhibition [2] 6.62% | viability increase [3] -0.55% | viability [4] 108% | viability [5] 105% | inhibition [6] 2.33% | RAM network inhibition [7] -1.21%

Fc1cccc(CSc2nc3ccncc3[nH]2)c1
inactive: growth inhibition [1] -13.4% | growth inhibition [2] -9.72% | viability increase [3] -0.81% | viability [4] 94.9% | viability [5] 79.7% | inhibition [6] 1.6% | RAM network inhibition [7] 7.53%

CC1CCN(S(=O)(=O)N2CCC(C(=O)N3CCC(N(C)CC4CCCO4)CC3)CC2)CC1 (configuration not stated)
inactive: growth inhibition [1] -0.85% | growth inhibition [2] -5.09% | viability increase [3] -1.16% | viability [4] 90.6% | viability [5] 95.3% | inhibition [6] 2.09% | RAM network inhibition [7] 0.73%

COc1ccc(C2CC(c3cccc(C)c3)n3nc(N)nc3N2)cc1 (configuration not stated)
inactive: growth inhibition [1] 6.39% | growth inhibition [2] 9.63% | viability increase [3] -1.84% | viability [4] 105% | viability [5] 92.8% | inhibition [6] 3.25% | RAM network inhibition [7] 1.68%

c1ccc(-c2cnn3nnnc3n2)cc1
inactive: growth inhibition [1] 0.085% | growth inhibition [2] -12.7% | viability increase [3] -1.17% | viability [4] 102% | viability [5] 97.9% | inhibition [6] 1.85% | RAM network inhibition [7] 1.66%

CCOc1ccc(-c2nc(CSc3nncs3)cs2)cc1OC
inactive: growth inhibition [1] 4.37% | growth inhibition [2] 16.2% | viability increase [3] -3.61% | viability [4] 84.1% | viability [5] 82% | inhibition [6] 0.655% | RAM network inhibition [7] 5.42%

CC(C)COC(=O)c1cc(=O)[nH]c2ccccc12
inactive: growth inhibition [1] -4.92% | growth inhibition [2] -14.4% | viability increase [3] -2.47% | viability [4] 87.4% | viability [5] 84.1% | inhibition [6] 0.855% | RAM network inhibition [7] 0.1%

CCCN1C(=O)c2cc(C(=O)NC3CCCC3)ccc2C1O (configuration not stated)
inactive: growth inhibition [1] -10.3% | growth inhibition [2] -1.61% | viability increase [3] -2.46% | viability [4] 103% | viability [5] 95.5% | inhibition [6] 0.125% | RAM network inhibition [7] 9.43%

COc1ccc(-n2cnnc2)cc1
inactive: growth inhibition [1] -1.44% | growth inhibition [2] -0.83% | viability increase [3] -2.88% | viability [4] 98.2% | viability [5] 101% | inhibition [6] 1.05% | RAM network inhibition [7] -0.78%

O=S(=O)(c1ccccc1)n1ccc2ccccc21
inactive: growth inhibition [1] -3% | growth inhibition [2] 5.11% | viability increase [3] -5.11% | viability [4] 87.4% | viability [5] 89.1% | inhibition [6] 0.255% | RAM network inhibition [7] 6.25%

Cn1c(=O)[nH]c(=O)c2c1nc(SCCN1CCOCC1)n2CCCc1ccccc1
inactive: growth inhibition [1] -6.32% | growth inhibition [2] -14.4% | viability increase [3] -3.69% | viability [4] 96.8% | viability [5] 85.5% | inhibition [6] 0.63% | RAM network inhibition [7] 4.46%

Cc1ccc(-c2nc(CS(=O)(=O)CC(=O)N3CCc4ccccc4C3)c(C)o2)cc1
inactive: growth inhibition [1] -3.42% | growth inhibition [2] -1.55% | viability increase [3] -2.25% | viability [4] 67.4% | viability [5] 68.9% | inhibition [6] 0.555% | RAM network inhibition [7] 7.91%

CCC(CO)N=CC1=C(O)CC(C)(C)CC1=O (configuration not stated)
inactive: growth inhibition [1] 3.97% | growth inhibition [2] -5.8% | viability increase [3] -0.8% | viability [4] 102% | viability [5] 98.8% | inhibition [6] -0.06% | RAM network inhibition [7] 0.21%

Cc1ccc(S(=O)(=O)NC2OC(=O)C(Cl)=C2Cl)cc1 (configuration not stated)
inactive: growth inhibition [1] -17.3% | growth inhibition [2] 10.1% | viability increase [3] -3.7% | viability [4] 86.4% | viability [5] 104% | inhibition [6] 0.495% | RAM network inhibition [7] 2.08%

Cc1c2cnn(-c3ccccc3)c(=O)c2c(C)n1CCCC(=O)N1CCN(C)CC1
inactive: growth inhibition [1] -6.96% | growth inhibition [2] -7.72% | viability increase [3] -1.33% | viability [4] 104% | viability [5] 96.2% | inhibition [6] 1.86% | RAM network inhibition [7] 3.19%

Cn1c(=O)[nH]c(=O)c2c1nc(N1CCC(Cc3ccccc3)CC1)n2Cc1ccccc1
inactive: growth inhibition [1] -19.2% | growth inhibition [2] -10.1% | viability increase [3] -6.11% | viability [4] 82.8% | viability [5] 69.5% | inhibition [6] 2.9% | RAM network inhibition [7] 3.08%

COc1ccc(-c2c(C)oc3c(CN4CCCCC4C)c(O)ccc3c2=O)cc1OC (configuration not stated)
inactive: growth inhibition [1] -13.7% | growth inhibition [2] -7.48% | viability increase [3] -9.18% | viability [4] 103% | viability [5] 97.5% | inhibition [6] 1.71% | RAM network inhibition [7] 4.01%

CC(C)OCCCNC(=O)c1cc2c(=O)n(C)c3ccccc3c2n1C
inactive: growth inhibition [1] 0.55% | growth inhibition [2] -0.705% | viability increase [3] -2.09% | viability [4] 103% | viability [5] 97% | inhibition [6] 0.185% | RAM network inhibition [7] 3.23%

CN(C)C1NC(=O)c2cc(-c3ccccc3)sc2N1 (configuration not stated)
inactive: growth inhibition [1] -5.92% | growth inhibition [2] -10.2% | viability increase [3] -0.01% | viability [4] 102% | viability [5] 104% | inhibition [6] 0.135% | RAM network inhibition [7] 2.33%

NC(=O)c1cc(Cl)cn(-c2ccccc2)c1=O
inactive: growth inhibition [1] -13% | growth inhibition [2] -5.85% | viability increase [3] -0.12% | viability [4] 99.7% | viability [5] 95% | inhibition [6] 1.81% | RAM network inhibition [7] 4.23%

N#CCCN1CCN(S(=O)(=O)c2ccc(S(=O)(=O)NCc3ccccc3)cc2)CC1
inactive: growth inhibition [1] -3.28% | growth inhibition [2] -15.5% | viability increase [3] 0.18% | viability [4] 96% | viability [5] 100% | inhibition [6] 1.91% | RAM network inhibition [7] 3.5%

O=C(NCc1ccc(F)cc1)c1cc2n(n1)C(C(F)(F)F)CC(C1CC1)N2 (configuration not stated)
inactive: growth inhibition [1] -4.54% | growth inhibition [2] -7.74% | viability increase [3] -0.43% | viability [4] 106% | viability [5] 96% | inhibition [6] 4.14% | RAM network inhibition [7] 4.9%

CC12CN3CC(C)(CN(C1)C3c1ccc3ccccc3c1O)C2=O (configuration not stated)
inactive: growth inhibition [1] -10.8% | growth inhibition [2] -19.3% | viability increase [3] -0.54% | viability [4] 101% | viability [5] 100% | inhibition [6] -0.515% | RAM network inhibition [7] -0.68%

C/C(=C1/SC(N2CCOCC2)=NC1=O)c1ccc(Br)cc1
inactive: growth inhibition [1] -1.67% | growth inhibition [2] 3.21% | viability increase [3] -1.99% | viability [4] 94.5% | viability [5] 101% | inhibition [6] 1.26% | RAM network inhibition [7] 0.72%

Cc1ccc(C(=O)NCc2ccc(Cl)c(Cl)c2)o1
inactive: growth inhibition [1] -3.73% | growth inhibition [2] 4.06% | viability increase [3] 0.03% | viability [4] 98% | viability [5] 98.5% | inhibition [6] 0.67% | RAM network inhibition [7] 1.28%

Cc1ccc2oc(=O)c3cnn(CC(=O)N4CCN(c5ccccn5)CC4)c3c2c1
inactive: growth inhibition [1] -7.07% | growth inhibition [2] -17.7% | viability increase [3] -1.28% | viability [4] 91.8% | viability [5] 87.6% | inhibition [6] 1.41% | RAM network inhibition [7] -0.31%

COc1ccc(N2CCN(C(=O)c3ccc(CNc4c(N5CCOCC5)c(=O)c4=O)cc3)CC2)cc1
inactive: growth inhibition [1] 5.2% | growth inhibition [2] 8.53% | viability increase [3] -3.13% | viability [4] 96.2% | viability [5] 98.5% | inhibition [6] -0.255% | RAM network inhibition [7] -1.5%

C=CCn1c(NC(C)c2cc(Cl)ccc2O)nc2ccccc21 (configuration not stated)
inactive: growth inhibition [1] -8.04% | growth inhibition [2] -0.215% | viability increase [3] -0.96% | viability [4] 68.6% | viability [5] 65.1% | inhibition [6] 0.29% | RAM network inhibition [7] -1.03%
